Experiment: Toxicity liver stage against HepG2, at 10uM
Format: cell-based
Set-up: test concentration 10 uM, cell line HepG2-A16-CD81EGFP
Settings: human, HepG2-A16-CD81EGFP cells; read-out: INHIBITION
Summary of the method: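 Uninfected HepG2-A16-CD81EGFP cells, 3 × 10^3 per well, 1536-well, plated on prespotted compound at 10 μM final, parasite-free screening media added to match infected plates; puromycin 10 μM positive, DMSO 0.5% negative; run in parallel with 48 h PbLuc assay at 37 °C, 5% CO2; viability by CellTiter-Glo luminescence, normalized to controls.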

Row | Structure (SMILES) | cytotoxicity at 10 µM [%]
1 | O=C(c1cccnc1)N1CCN2C(=O)N(Cc3ccc(F)cc3)C[C@H]2C1 | -0.756
2 | O=C1CCNc2ccccc2CN1Cc1ccco1 | 1.22
3 | COC(=O)COn1c(SC)nc2ccccc2c1=O | -6.53
4 | CC(C)(C)C1SCC(=O)Nc2c1c(O)nn2C1CCCC1 (centres undefined) | 3.36
5 | CCNC(=O)NCc1nn(CCN2CCCC2)c(=O)c2ccccc12 | -3.85
6 | O=C(NC1CCCC1)C1CCN(c2cc(-n3ccnc3)ncn2)CC1 | -9.19
7 | CNC(=O)CS(=O)(=O)C1CCN(S(=O)(=O)c2cccnc2)CC1 | -1.68
8 | Cn1cnc2c1C(COCC1CC1)CN(C(=O)c1ccsc1)C2 (centres undefined) | 4.73
9 | Cc1ccc(Sc2ccc(N3CCC(C(=O)O)CC3)nn2)cc1 | -0.0154
10 | CC(C)C[C@H](N)COc1cccc(F)c1Oc1ccccc1 | -5.08
11 | CN(C)c1cccc(C2CCN(c3ncccn3)CC2)n1 | -8.41
12 | Cc1nn(C)cc1CN(Cc1ccccn1)Cc1ccccc1Cl | 1.2
13 | CCC1CCCCN1C(=O)Cn1cnc(C#N)n1 (centres undefined) | -22.1
14 | O=C1CC(C(=O)Nc2nnc(-c3cccs3)[nH]2)c2ccccc2N1 (centres undefined) | -0.921
15 | Fc1ccc2c(c1)CCC2NCc1ccc(N2CCOCC2)cc1 (centres undefined) | -1.54
16 | O=C(Nc1ccc2c(c1)C(=O)NC2=O)c1cccs1 | -4.08
17 | COCCn1nc(C(=O)N2CCOCC2C)ccc1=O (centres undefined) | -8.97
18 | COC(=O)N1CCCC(C(=O)NCCc2c[nH]c3cc(C)ccc23)C1 (centres undefined) | -5.95
19 | CCc1ccsc1C(=O)NC(C#N)CC(C)C (centres undefined) | -15
20 | N#Cc1ccc(Cl)cc1NCC1CC1 | -3.7
21 | CCC(c1ccc(F)cc1F)N1CCN(CCO)CC1 (centres undefined) | -4.34

Row | Structure (SMILES) | cytotoxicity at 10 µM [%]
22 | O=C(Nc1ccc(F)cc1F)NC1(CO)CCOCC1 | -40.4
23 | COCCCn1ccc(NC(=O)NCCn2ccnc2)n1 | -2.14
24 | CCC(NCc1nccn1C)c1nc(C(F)(F)F)cs1 (centres undefined) | 0.245
25 | CCN(CC1CCCO1)S(=O)(=O)c1cc(NC(C)=O)ccc1C (centres undefined) | 1.82
26 | O=C(CN1CCC2(CCCCC2)C1)NCC(F)(F)F | -10.5
27 | Cc1ccc(OCCN(C)Cc2ccc(S(=O)(=O)N(C)C)o2)cc1 | -14.8
28 | COc1cccc(C(O)C(=O)N(C)CCc2ccccn2)c1 (centres undefined) | 0.413
29 | CCNC(c1ccc(F)cc1)c1cccnc1 (centres undefined) | 2.73
30 | O=C(NCCCc1nc(=O)[nH][nH]1)Nc1cccc(F)c1 | -51.1
31 | Cc1ccccc1CN(C)C(=O)c1ccoc1 | 2.2
32 | O=C(NCc1nnc2n1CCCCC2)N1CCC2(CCCCC2)C1 | -13.4
33 | Cc1n[nH]c(C)c1C1CCCN1C(=O)CNC(=O)C(C)(C)C (centres undefined) | -29
34 | O=C(c1ccc2c(c1)OCO2)N1CCC[C@]2(C[C@H](OCC3CC3)CO2)C1 | 2.34
35 | CCN(CC)C(=O)[C@@H]1C[C@@H](NC(=O)c2cccc(N(C)C)c2)CN1C | 6.69
36 | Cn1c(C(N)=O)cc2c1CN(C(=O)C1CC(=O)N(C(C)(C)C)C1)CC2 (centres undefined) | -49.6
37 | Cn1nc(CN2CCCN(C3CCCC3)CC2)c2c(Cl)cccc21 | 11
38 | CC1(C)CN(C(=O)c2cnc(CN3CCCC3)s2)CC[C@]1(C)O | -15.1
39 | NC(=O)c1csc(N2CCN(C3CCc4ccccc4C3)CC2)n1 (centres undefined) | 1.67
40 | O=C(c1cc(=O)[nH]c(=O)[nH]1)N1CCCC(CO)(CC2CC2)C1 (centres undefined) | -3.02
41 | Nc1ncccc1CN1CCOCC1CC(=O)NCc1ccccn1 (centres undefined) | 9.66
42 | Cc1nc(CN2CCCC(CCc3ccccc3C)C2)c[nH]1 (centres undefined) | -1.35

Row | Structure (SMILES) | cytotoxicity at 10 µM [%]
43 | COc1ncc(C(=O)N2CCCC3(C=Cc4ccccc4O3)CC2)cn1 (centres undefined) | 7.61
44 | COC(=O)c1ccc(N2CCN(C(=O)CCCc3cn[nH]c3)CC2)cc1 | -4.32
45 | Cc1cc(C(F)(F)F)nc(CNC(=O)CCCN2CCCCC2)n1 | -53.1
46 | COCCc1noc(CN(C)c2nc(C)nc(C)c2C)n1 | 4.24
47 | Cc1cccc(CN2CCCC(O)(CNCCc3c[nH]cn3)C2=O)c1 (centres undefined) | 1.31
48 | CNCc1cn(CC2CCN(Cc3cccs3)CC2)nn1 | -4.47
49 | C[C@@H]1CN(C2CCN(c3ccccc3F)CC2)C[C@]1(C)O | -2.19
50 | O=C(CC1COCCN1)NCCc1nc(-c2ccccn2)no1 (centres undefined) | -0.849
51 | CC(C)C1CN(C(=O)c2cn3ccccc3n2)CCCN1CC1CC1 (centres undefined) | -13.6
52 | CCOCC(=O)N1CCC(Cc2nnc(SC)n2C)CC1 | -53
53 | CC(C)CN1CCCC1c1ccc(C(=O)Nc2cn(C)nn2)s1 (centres undefined) | -4.69
54 | Cn1ccc(C(=O)N2CCC3(CCC(=O)N(C4CCCC4)C3)CC2)n1 | -6.19
55 | COc1cnc(N2CCCN(Cc3ccc(F)cc3)CC2)nc1 | -5.41
56 | COc1cc(C)cc(-c2nc3c([nH]2)CCNC3)c1OC | 4.46
57 | COc1cc(C2CC(=O)Nc3c2nc2n3CCCC2)ccc1O (centres undefined) | -4.27
58 | COc1ccc(CCN2C(=O)O[C@@H]3CN(C4CCSCC4)C[C@@H]32)cc1 | 1.6
59 | O=c1cc(-c2cccnc2)nc(-c2ccc(CN3CC[C@@H](O)C3)cc2)[nH]1 | 2.89
60 | Cc1cc2nc(C(C)C)cc(NC(C)c3nncn3C)n2n1 (centres undefined) | 2.83
61 | CCc1cc(NCCCC2CCOC2)n2nccc2n1 (centres undefined) | 5.04
62 | CCOc1ccc(CN2CCN(C(=O)c3cc(C4CC4)[nH]n3)CC2)cc1 | 36.1
63 | CN1CCOC(CN(C(=O)CN2CCCC2=O)c2nccs2)C1 (centres undefined) | -7.06

Row | Structure (SMILES) | cytotoxicity at 10 µM [%]
64 | Cc1nn(C)c(Cl)c1C1CCCN1C(=O)c1ccc(O)nc1 (centres undefined) | -11.2
65 | CN(CC(=O)N1CCCC1Cn1cccn1)Cc1ccccc1 (centres undefined) | -2.12
66 | COc1cc(C)sc1C(=O)N1CCCC(n2nc(C)nc2C)C1 (centres undefined) | -13.6
67 | O=C(c1cc2ccccc2[nH]1)N1CCCCC1Cn1cccn1 (centres undefined) | 1.27
68 | CC(NCc1ccccc1Cl)c1ccc(OCC(=O)NC2CC2)cc1 (centres undefined) | -12.7
69 | O=C(O)c1cc(S(=O)(=O)Nc2ccc(F)c(Cl)c2)cc2c1OCCO2 | -2.33
70 | CCc1noc(CN2CCN(CC(O)c3ccccc3)CC2)n1 (centres undefined) | 1.19
71 | Cc1cc(C2CCCN2CCC(=O)N2CCc3sccc3C2)no1 (centres undefined) | -16.1
72 | CN(Cc1ccsc1)C(=O)Nc1cccnc1N1CCCC1 | -4.37
73 | CN(Cc1ccc2c(c1)OCCO2)C(=O)NCCc1cnn(C)c1 | -9.12
74 | Cn1cnc(S(=O)(=O)NCCCN2CCOCC2)c1Cl | -11.2
75 | O=C(Cc1noc2ccccc12)N1CCCC1c1noc(C2CC2)n1 (centres undefined) | 61.5
76 | O=S(=O)(CCCN1CCCC1Cn1cncn1)c1ccccc1 (centres undefined) | -7.64
77 | Cc1ccoc1C(=O)NCC(Cc1ccc(F)cc1)C(N)=O (centres undefined) | -0.77
78 | CC(C)c1nc(CN2CCCCC2)cs1 | 20.2
79 | Cn1cc(CN2Cc3c(cnn3C)C(COCC3CC3)C2)cn1 (centres undefined) | -2.8
80 | c1cc(-c2ccc3nc(C4CCN(CC5CC5)CC4)nn3c2)ccn1 | -0.966
81 | CN(Cc1cccnc1)C1CC2(CCN(c3ccccn3)CC2)C1 | 2.86
82 | CCc1cccc2c(CC(=O)N(C)CCN(C)C)c(C)[nH]c12 | 1.26
83 | CC(C)CN1CC[C@H]2OCC[C@@H](C(=O)N3CCCO3)[C@@H]2C1 | 3.45
84 | O=c1[nH]c2cn(-c3cccc(F)c3)c(=O)n2[nH]1 | -0.687

From ChEMBL document CHEMBL4513216, “Probing the Open Global Health Chemical Diversity Library for Multistage-Active Starting Points for Next-Generation Antimalarials” (ACS Infect Dis, 2020)
